Data set [1] concerns ZR-75-1. As to the kind of experiment: Cytotoxicity against human ZR-75-1 after 72 hrs by SRB assay. Type of data set: functional. The following applies: ZR-75-1, 72 h, read-out: ED50 (the source's name). The essentials: (§1)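 Cells grown in RPMI-1640 with 10% FBS, penicillin, streptomycin and amphotericin B at 37 °C, 5% CO2, then trypsinized and seeded in 96-well plates. Compounds were added from DMSO-diluted stock and incubated 72 h after attachment. Cells were TCA-fixed, stained with 0.4% SRB and read at 515 nm. ED50 is the concentration halving net protein increase, averaged from at least two independent determinations with SEM.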
For orientation: In SRB staining, fixed cells bind dye roughly in proportion to their protein.

A short description of data set [2]: Cytotoxicity against human vincristine-resistant KBVIN after 72 hrs by SRB assay. The following applies: read-out: ED50 (the source's name). Type of data set: functional. In outline: as §1
In data set [3] the test system is SK-BR-3. Description: Cytotoxicity against human SK-BR-3 cells after 72 hrs by SRB assay. The class given is functional. The following applies: SK-BR-3, 72 h, read-out: ED50 (the source's name). In outline: as §1
Data set [4] deals with SK-BR-3. Description: Selectivity ratio of ED50 for human A549 cell to ED50 for human SK-BR-3 cells. The class given is functional. In outline:
(§2)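 Ratio of the ED50 in the stated line to the ED50 in SK-BR-3. Each ED50 came from the 72 h SRB protein-stain assay in RPMI-1640/10% FBS-grown cells, as the concentration halving net protein increase, averaged over at least two independent determinations.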

A further data set relates to MDA-MB-231. As to the kind of experiment: Cytotoxicity against human MDA-MB-231 after 72 hrs by SRB assay. Type of data set: functional. The following applies: MDA-MB-231, 72 h, read-out: ED50 (the source's name). In outline:
as §1

The subject of another data set is DU-145. As to the kind of experiment: Cytotoxicity against human DU145 after 72 hrs by SRB assay. Type of data set: functional. The settings on record: DU-145, 72 h, read-out: ED50 (the source's name).
In data set [5] the test system is SK-BR-3. Description: Selectivity ratio of ED50 for human DU145 cell to ED50 for human SK-BR-3 cells. The class given is functional.
Data set [6] concerns SK-BR-3. As to the kind of experiment: Selectivity ratio of ED50 for human KB cell to ED50 for human SK-BR-3 cells. Type of data set: functional. In outline: as §2
In data set [7] the test system is SK-BR-3. As to the kind of experiment: Selectivity ratio of ED50 for human MDA-MB-231 cell to ED50 for human SK-BR-3 cells. Type of data set: functional. The essentials: as §2
Data set [8] relates to ZR-75-1. Description: Selectivity ratio of ED50 for human ZR-75-1 cell to ED50 for human SK-BR-3 cells. The class given is functional. The essentials:
as §2

The subject of data set [9] is SK-BR-3. Description: Selectivity ratio of ED50 for human vincristine-resistant KBVIN cell to ED50 for human SK-BR-3 cells. Type of data set: functional. The essentials:
as §2

In the next data set the test system is A549. As to the kind of experiment: Cytotoxicity against human A549 after 72 hrs by SRB assay. The class given is functional. The settings on record: A549, 72 h, read-out: ED50 (the source's name). In outline: as §1
Another data set deals with KB. As to the kind of experiment: Cytotoxicity against human KB after 72 hrs by SRB assay. Type of data set: functional. The settings on record: read-out: ED50 (the source's name). In outline:
as §1

For data set [10], the system named is SK-BR-3. As to the kind of experiment: Cytotoxicity against human SK-BR-3 cells after 72 hrs by MTT assay. Type of data set: functional. The settings on record: SK-BR-3, 72 h, read-out: ED50 (the source's name). The essentials: (§3)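 MTT read-out: 5000 cells/well were seeded in 96-well plates in recommended growth medium and incubated overnight. Drug in DMSO was added, with 72 h at 37 °C in 5% CO2. MTT reagent was then added for 2 h, and formazan was read as optical density at 570. Data are mean and SD of replicates from a single experiment.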

Data set [11] in a line: Cytotoxicity against human 184A1 after 72 hrs by MTT assay. The class given is cell-based. The settings on record: 184A1 cells, read-out: ED50. In outline: as §3
A general note: Tetrazolium dyes change colour on reduction, which living cells bring about.

Data set [12] is described as follows: Cytotoxicity against human MCF10A after 72 hrs by MTT assay. Type of data set: cell-based, MCF-10A. The settings on record: MCF10A cells, read-out: ED50. The essentials: as §3

Bounds are passed on as bounds.

As to `Cc1cccc2c1ccc1c3occ(C)c3c(=O)oc21`, the EC50 was 0.9 µM with ZR-75-1 [1], over 75.8 µM in data set [2] and 0.95 µM in the data set on SK-BR-3 [3].

On to `Cc1ccc(-c2cc3occ(C)c3c(=O)o2)cc1C`, for which, in the data set with SK-BR-3 [3], the EC50 worked out at 14.6 µM.

With `COc1cc(OC)cc(-c2cc3occ(C)c3c(=S)o2)c1`, the EC50 with SK-BR-3 [3] was over 66.2 µM.

As for `Cc1coc2cc(-c3cccc(F)c3)oc(=O)c12`, the EC50 in the data set with SK-BR-3 [3] stood at 20.5 µM.

As for `Cc1ccc(-c2cc3occ(C)c3c(=O)o2)cc1`, the EC50 in the data set with SK-BR-3 [3] is over 83.3 µM.

On to `COc1ccc(-c2cc3occ(C)c3c(=O)o2)cc1`, for which the EC50 in the data set with SK-BR-3 [3] is over 78.1 µM.

As for `Cc1coc2cc(-c3ccc(O)cc3)oc(=O)c12`, the EC50 in the data set with SK-BR-3 [3] worked out at 36 µM.

For the molecule `Cc1coc2cc(-c3cc(O)cc(O)c3)oc(=O)c12`, the EC50 in the data set with SK-BR-3 [3] was determined as 38.4 µM.

Turning to `COc1cc(-c2cc3occ(C)c3c(=O)o2)cc(OC)c1OC`, the “Ratio ED50” value in the data set on SK-BR-3 [4] came to 100; in the data set with SK-BR-3 [5], 100; in the data set on SK-BR-3 [6] it was 100; in the data set on SK-BR-3 [7], 100; in the data set on ZR-75-1 [8], 66; with SK-BR-3 [9], 100. The EC50 in the data set on MDA-MB-231 was over 31.6 µM; with ZR-75-1 [1], 29.1 µM; in the data set with DU-145, over 63.3 µM; in data set [2], over 63.3 µM; in the data set on A549, 63.3 µM; with SK-BR-3 [3], 0.44 µM.

As for `Cc1coc2cc(-c3cccc(O)c3)oc(=O)c12`, the EC50 was over 41.3 µM in the data set on MDA-MB-231; 0.9 µM in the data set on ZR-75-1 [1]; 82.6 µM in the data set on DU-145; 60.3 µM in [2]; 68.6 µM in the data set on A549; 65.3 µM in the data set on KB. For the same molecule, the EC50 in the data set with SK-BR-3 [3] amounted to 1.61 µM.

`Cc1coc2cc(-c3cccc(O)c3O)oc(=O)c12`: the EC50 in the data set with SK-BR-3 [3] amounted to 34.1 µM.

Consider `Cc1coc2cc(-c3ccc(O)c(O)c3)oc(=O)c12`, for which the EC50 in the data set with MDA-MB-231 amounted to 22.9 µM; with ZR-75-1 [1] it was 1.2 µM; with DU-145, 25.6 µM; in data set [2], 23.3 µM; in the data set on A549, 19.4 µM; in the data set on KB, 20.2 µM. The EC50 in the data set on SK-BR-3 [3] is 0.47 µM.

`Cc1cc(C)cc(-c2cc3occ(C)c3c(=O)o2)c1`: the EC50 in the data set on SK-BR-3 [3] was determined as 22.4 µM.

Regarding `COc1cc(OC)cc(-c2cc3oc(C)c(C)c3c(=O)o2)c1`, the EC50 in the data set with SK-BR-3 [3] was over 66.7 µM.

Take `Cc1coc2cc(-c3ccccc3)oc(=O)c12`: in the data set on SK-BR-3 [3], the EC50 was 15.5 µM.

`Cc1cccc(-c2cc3occ(C)c3c(=O)o2)c1`: the EC50 is over 83.3 µM in the data set on MDA-MB-231; 6.3 µM in the data set with ZR-75-1 [1]; 24.6 µM in the data set on DU-145; 40 µM in data set [2]; 53.8 µM in the data set on A549; 43.8 µM in the data set with KB. For the same molecule, the EC50 in the data set with SK-BR-3 [3] stood at 1.5 µM.

As for `COc1cccc(-c2cc3occ(C)c3c(=O)o2)c1`, the EC50 was over 39.1 µM in the data set with MDA-MB-231; 5.5 µM in the data set with ZR-75-1 [1]; over 78.1 µM in the data set on DU-145; 71.1 µM in [2]; 58.2 µM in the data set on A549; 2.58 µM in the data set with SK-BR-3 [3].

As for `COc1cc(OC)cc(-c2cc3occ(C)c3c(=O)o2)c1`, the EC50 in the data set with SK-BR-3 [10] is 1000 nM; in the data set with MDA-MB-231, over 69.9 µM; with ZR-75-1 [1], 30.8 µM; in the data set on DU-145, 65.4 µM; in [2], over 69.9 µM; with A549, over 69.9 µM. In the data set on SK-BR-3 [3], the EC50 was 0.28 µM. Further, the “Ratio ED50” value with SK-BR-3 [4], in the data set on SK-BR-3 [5], with SK-BR-3 [6], in the data set on SK-BR-3 [7], with ZR-75-1 [8] and with SK-BR-3 [9] was 100 in each case. Further, the CC50 at 72 h in data set [11] is 16.8 µM; in data set [12], over 35 µM.

Regarding `COc1cccc(-c2cc3occ(C)c3c(=O)o2)c1OC`, the EC50 in the data set with SK-BR-3 [3] is 65 µM.

Regarding `Cc1coc2cc(-c3ccc(F)cc3)oc(=O)c12`, in the data set with SK-BR-3 [3], the EC50 worked out at 19.3 µM.

With `CCc1coc2cc(-c3cc(OC)cc(OC)c3)oc(=O)c12`, the EC50 with SK-BR-3 [3] came to 55.6 µM.

For `CCOc1cccc(-c2cc3occ(C)c3c(=O)o2)c1`, the EC50 in the data set on MDA-MB-231 is over 37 µM; in the data set on ZR-75-1 [1] it was 2.2 µM; in the data set with DU-145 it was 74.1 µM; in [2], over 74.1 µM; with A549 it was 57.8 µM; with KB it was 64.4 µM. Further, the EC50 in the data set with SK-BR-3 [3] stood at 0.67 µM.

Regarding `COc1ccc(-c2cc3occ(C)c3c(=O)o2)cc1OC`, the EC50 in the data set with SK-BR-3 [3] is over 69.9 µM.

The values are drawn from ChEMBL document CHEMBL1159044, “Antitumor agents 270. Novel substituted 6-phenyl-4H-furo[3,2-c]pyran-4-one derivatives as potent and highly selective anti-breast cancer agents” (Bioorg Med Chem, 2010).
